{"source": "PubChem BioAssay AID1296", "about": "(Columbia University Molecular Screening Center, 2008)", "note": "Among all 130,000 compounds or so, about 1,000 (0.77%) were called active. Not shown: some 1% with an inconclusive outcome.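 How the source made its calls: active means activation at 2 µM above a set limit, confirmed on inspection of the cell images; inconclusive means above the set limit but not confirmed on image inspection; inactive means the rest.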 Shown is part of a subset that was picked to be rich in actives."}
{"assay": "activators of insulin promoter-driven GFP, primary screen, imaging, TRM-6 cells (human fetal islet line), eGFP reporter, cell count (AID 1296;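 on activation: share of cells whose green reporter signal exceeds an intensity cutoff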)", "settings": "at 2 µM; activation: stronger effect = higher value, plate-scaled: unstimulated 0, stimulated control 100; normalized cell count: measured here: cell count (toxicity)", "in_short": "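System – TRM-6 insulin promoter–eGFP reporter cells · Probe or stimulus – 0.75 µM tamoxifen as reporter inducer · Dosing – single-point 2 µM compound dose · Incubation – tamoxifen pre-incubation 15 h overnight, then compound exposure 48 h at 37 °C · Measured by – fixed-cell fluorescence microscopy, eGFP plus Hoechst · Evaluation – percent GFP-positive cells normalized to per-plate controls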", "units": {"normalized cell count": "%"}}
{"compound": "CC1(C)CC(=O)c2cnc3nc4ccccc4n3c2C1", "activation": "-76.2% (inactive)", "normalized cell count": 56.3}
{"compound": "O=Cc1cn(Cc2ccccc2)nc1-c1cccnc1", "activation": "2.44% (inactive)", "normalized cell count": 212}
{"compound": "N#C/C(=C\\C1=C(N2CCOCC2)C(=C\\c2ccccc2)/CC1)C(=O)Nc1ccccc1F", "activation": "525% [fluoresces] (active)", "normalized cell count": 109}
{"compound": "CCCC(=O)Nc1ccc(C(=O)NCCCn2ccnc2)cc1", "activation": "456% (active)", "normalized cell count": 48.4}
{"compound": "O=C(CSc1nnc(-c2ccoc2)o1)N1CCOCC1", "activation": "-9.09% (inactive)", "normalized cell count": 105}
{"compound": "CC(C)CCC(C)NC(=O)c1ccc2nccnc2c1", "note": "(centres undefined)", "activation": "6.67% (inactive)", "normalized cell count": 43.3}
{"compound": "O=C(CN(c1cccc(Cl)c1)S(=O)(=O)c1ccccc1)NN=C1CCCC1", "activation": "-5.88% (inactive)", "normalized cell count": 82.1}
{"compound": "O=C(NC1CCCC1)C(NS(=O)(=O)c1ccc(Br)s1)c1ccccc1", "note": "(centres undefined)", "activation": "107% (inactive)", "normalized cell count": 72.4}
{"compound": "Cn1cccc1-c1nc2ccccc2n1C", "activation": "300% (active)", "normalized cell count": 75.7}
{"compound": "O=C(CCCN1C(=O)/C(=C/c2ccco2)SC1=S)Nc1ccccc1", "activation": "0% (inactive)", "normalized cell count": 158}
{"compound": "Cc1nc(CC(=O)NNS(=O)(=O)c2ccc(F)c(Cl)c2)cs1", "activation": "-7.69% (inactive)", "normalized cell count": 104}
